Screening data (PubChem BioAssay)
This is a sample that favours compounds with a hit; in the whole collection about 4.9% have one here.
STAT3 act – IL-6 driven STAT3 reporter potentiators, primary screen, U3A cells, luciferase, luminescence, MLSCN library | IL-6 STAT3-luciferase reporter; 100% = signal with IL-6 EC80 alone | activation (% of control), % at 5.6 µM | actives 0.91% (n = 190,000) | AID 871, 2007;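 active means activation above the screen-wide mean of compound activation plus 3 SD, cut at about 130% in these data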;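 further: 0% = background luminescence of wells with medium and substrate only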
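system = STAT3-luciferase reporter U3A cells | reagent = IL-6 stimulus at 33 ng/mL final | timing = 1 h compound pre-exposure, 6 h IL-6 stimulation, 37 °C | measured by = luminescence | evaluation = % activation versus median of IL-6-stimulated wells | control set = IL-6-only wells as 100% reference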
STAT1 activator – STAT1 signaling activators, primary screen, cell-based, HTS, luciferase reporter; NIH 3T3 STAT1-luciferase reporter, IFN-gamma, luminescence; 100% = IFN-gamma alone, no compound; activation (% of control), % at 5.5 µM; actives 2.6% (n = 200,000);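 active means activation above the screen-wide mean activation plus 3 SD, cut at about 130% in these data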;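 further: raw ratio to IFN-gamma control signal so 100% means no change and 0% no light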
NF-kB neuron act – activators of NF-kB expression in neurons, primary screen, cell-based, HTS; human neuronal cells, NF-kB reporter expression; stronger effect = higher value; fold change at 12.5 µM; actives 1.6% (n = 190,000); AID 1239, 2008; in the data active means fold change above about 3.3
STAT3 inh – IL-6 driven STAT3 reporter inhibitors, primary screen, U3A cells, luciferase, luminescence, MLSCN library; IL-6 STAT3-luciferase reporter; host cell line lacks STAT1; inhibition, % at 5.5 µM; actives 0.89% (n = 190,000); AID 862, 2007;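 active means inhibition above the mean inhibition across all screened compounds plus 3 SD, cut at about 44% in these data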;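 further: 0% = DMSO only wells and 100% = 100 µM nifuroxazide control wells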
STAT1 blocker – STAT1 signaling inhibitors, primary screen, cell-based, HTS, luciferase reporter | NIH 3T3 STAT1-luciferase reporter, IFN-gamma, luminescence | inhibition, % at 5.5 µM | actives 0.35% (n = 200,000);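 active means inhibition above a set limit, the mean inhibition across all tested compounds plus 3 SD, cut at about 34% in these data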;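 further: 0% = IFN-gamma with DMSO and 100% = IFN-gamma with 300 µM nifuroxazide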
APP 5'UTR act – activators of APP 5'UTR luciferase reporter, primary screen, SH-SY5Y cells | activation, % at 2 µM | actives 1% (n = 190,000) | AID 1276, 2008 | SH-SY5Y APP 5'UTR luciferase reporter, luminescence; zero percent = DMSO vehicle wells;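 active means activation above a set limit, based on mean plus 3 SD of controls, cut at about 140% in these data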
STAT1 act conf – STAT1 signaling activators, confirmation, cell-based, HTS, luciferase reporter. shares compounds with STAT1 activator. activation (% of control), % at 5.7 µM. actives 97% (n = 1,200). NIH 3T3 STAT1-luciferase reporter, IFN-gamma potentiation, luminescence; 100% = IFN-gamma EC80 alone, no compound. AID 1262, 2008;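 active means activation above a set limit carried over from the earlier primary STAT1 screen, cut at about 140% in these data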;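 further: simple ratio to median IFN-gamma plus DMSO wells so 0% means no light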
NFkB act – NF-kB reporter activators, TNF-alpha stimulated, counter-screen for STAT1 activator project, cell-based, HEK293T, luciferase luminescence; shares compounds with STAT1 activator; actives 43% (n = 1,200); 100% = TNF-alpha with vehicle only; activation (% of control), % at 5.7 µM; AID 1306, 2008;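 active means activation above the mean of solvent-only control wells plus 3 SD, set per campaign, cut at about 130% in these data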;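 further: TNF-alpha given at a submaximal dose yielding about 80% of full reporter signal; values are well signal over median control so 100% means no change and 0% no light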
STAT3 act STAT1c – STAT3 reporter activation by STAT1 hits, confirmation, counter-screen for STAT1 activator project, U3A cells, luciferase, luminescence; activation (% of control), % at 5.7 µM; shares compounds with STAT1 activator; actives 46% (n = 1,200); IL-6; cells lack STAT1; 100 = IL-6 alone, no compound effect; AID 1316, 2008;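 active means activation above the solvent-only control well mean plus 3 SD, set per plate batch, cut at about 110% in these data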;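 further: 0% = no luminescence and 100% = median IL-6 plus DMSO wells; higher means more STAT3 reporter activation so hits are non-selective activators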
Numbers without * were called inactive; x = no result shown.

SMILES	STAT3 act	STAT1 activator	NF-kB neuron act	STAT3 inh	STAT1 blocker	APP 5'UTR act	STAT1 act conf	NFkB act	STAT3 act STAT1c
COC(=O)c1sccc1NC(=O)C1C2C=CC(C2)C1C(=O)O (stereo not drawn)	97	97	1.4	7	0	18	x	x	x
O=C1C2C3c4ccccc4C(c4ccccc43)C2C(=O)N1Cc1ccccn1 (stereo not drawn)	93	91	0.98	12	8	-4	x	x	x
CC(C)N(C(=O)COC(=O)CNC(=O)c1ccc(Br)cc1)c1ccccc1	110	107	1	-5	-8	-39	x	x	x
CCOc1ccc(N=c2scc(-c3ccccc3)n2CCO)cc1	90	112	1.3	17	-13	50	x	x	x
Cc1ncc([N+](=O)[O-])n1Cc1ccc(Br)cc1	97	106	1.3	11	-6	14	x	x	x
Brc1ccc(Cn2c(-c3ccc(Br)o3)nc3ccccc32)o1	101	110	1.2	3	-11	29	x	x	x
Cc1cc(=O)oc2cc(OCC(=O)OCC(=O)N3CCC(C)CC3)ccc12	97	97	1	4	3	-15	x	x	x
O=C1C(C=Nc2ccccc2)=C(O)c2ccccc21	68	163*	2.6	39	-60	103	244*	125	126*
O=C(/C=C/c1ccccc1)Nc1ccc(Cl)cn1	100	156*	3.2	9	-60	80	208*	121	95
O=C(COC(=O)c1cc[n+]([O-])cc1)Nc1ccc([N+](=O)[O-])cc1	103	102	0.87	4	-3	-7	x	x	x
Cc1ccc(NC(=O)c2ccc(OC(=O)COc3cccc(Cl)c3)cc2)cc1	112	154*	1.6	-18	-60	111	170*	129	111*
Cc1ccc(NC(=O)c2ccc(OC(=O)COc3ccc(Cl)cc3C)cc2)cc1	104	159*	1.4	-8	-66	88	167*	128	119*
Clc1ccc2nc(CSc3nc4ccccc4o3)cn2c1	87	120	3.1	19	-22	72	x	x	x
O=[N+]([O-])c1ccc(F)cc1OCc1nc(-c2cccs2)no1	106	172*	6.4*	4	-81	156*	203*	145*	120*
CCCCCNc1nc(-c2ccccc2)cs1	83	153*	6.4*	20	-51	2	177*	125	100
C/C(N)=C(/C#N)C(=O)COC(=O)c1cc(C)n(-c2ccc(F)cc2)c1C	106	154*	1.9	-3	-58	19	173*	121	153*
CCSc1ncc(/C=N/Nc2ccc([N+](=O)[O-])cc2)n1C	100	162*	1.8	6	-68	90	196*	149*	102
Cc1ccc(CNCCC2=CCCCC2)cc1	109	98	1.3	-13	2	17	x	x	x
Cc1cccnc1NC(=O)c1cc2ccccc2oc1=O	97	156*	4.2*	4	-59	176*	191*	117	117*
CN(C)Cc1ccccc1COc1ccccc1	95	98	0.99	6	2	0	x	x	x
